Laboratory results taken from ChEMBL document CHEMBL1153067, “Synthesis and optimization of 2-pyridin-3-yl-benzo[d][1,3]oxazin-4-one based inhibitors of human neutrophil elastase” (Bioorg Med Chem Lett, 2009).

assay: Stability in heparin treated rat plasma at 2 uM at 37 degC by electrospray ionization mass spectrometry; type: ADME, cell-free
Outline: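 Compounds at […] incubated at 37 °C in heparinized rat plasma. Plasma proteins precipitated with acetonitrile, then compound quantified by ESI-MS against an internal standard. t1/2 derived from a first-order rate constant fitted to concentration versus time.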

`CCc1cc(OC)cc2nc(-c3cccnc3N3CCN(C4CCCC4)CC3)oc(=O)c12` and `CCc1cc(OC)cc2nc(-c3cccnc3N3CCN(CC4CC4)CC3)oc(=O)c12` are within 1.5-fold of each other in half-life at 2 µM: 90 min for the first, 69 min for the second.

Going from `CCc1cc(OC)cc2nc(-c3cccnc3N3CCN(CC(C)C)CC3)oc(=O)c12` to `CCc1cc(OC)cc2nc(-c3cccnc3N3CCN(CCO)CC3)oc(=O)c12`, the half-life at 2 µM falls from 48 min to 17 min (2.8-fold).

Compared with `CCc1cc(OC)cc2nc(-c3cccnc3N3CCN(C)CC3)oc(=O)c12`, `CCc1cc(OC)cc2nc(-c3cccnc3N3CCN(CCOC)CC3)oc(=O)c12` is 1.6-fold lower in half-life at 2 µM: 84 min for the first, 52 min for the second.

First: CCc1cc(OC)cc2nc(-c3cccnc3N3CCN(CCN(C)C)CC3)oc(=O)c12
Second: CCCCN1CCN(c2ncccc2-c2nc3cc(OC)cc(CC)c3c(=O)o2)CC1
The half-life at 2 µM of the first is 6.5-fold lower: 7.8 min for the first, 51 min for the second.

Going from `CCc1cc(OC)cc2nc(-c3cccnc3N3CCC(C(=O)O)CC3)oc(=O)c12` to `CCc1cc(OC)cc2nc(-c3cccnc3N3CCC[C@@H](C(=O)O)C3)oc(=O)c12`, the half-life at 2 µM rises from 81 min to 150 min (1.9-fold).

Compared with `CCc1cc(OC)cc2nc(-c3cccnc3N3CCN(CCN4CCOCC4)CC3)oc(=O)c12`, `CCc1cc(OC)cc2nc(-c3cccnc3N3CCN(CCC#N)CC3)oc(=O)c12` is 1.7-fold lower in half-life at 2 µM: 19 min for the first, 11 min for the second.

Going from `CCc1cc(OC)cc2nc(-c3cccnc3N3CCN(CC(=O)O)CC3)oc(=O)c12` to `CCc1cc(OC)cc2nc(-c3cccnc3N3CCC[C@H](C(=O)O)C3)oc(=O)c12`, the half-life at 2 µM falls from 270 min to 140 min (1.9-fold).

assay: Chemical stability in 200 mM sodium borate buffer at pH 9.2; type: physicochemical
Outline: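 Alkaline hydrolysis followed by loss of the intact benzoxazinone ring absorbance maximum (340 nm 10 nm) in 200 mM sodium borate, pH 9.2, with 1% DMSO.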

First: CCc1cc(OC)cc2nc(-c3cccnc3N3CCN(C)CC3)oc(=O)c12
Second: CCc1cc(N(C)C)cc2nc(-c3cccnc3N3CCN(C)CC3)oc(=O)c12
The half-life of the first is 30-fold lower: 240 min for the first, 7300 min for the second.

`CCc1cccc2nc(-c3cccnc3N3CCN(C)CC3)oc(=O)c12` and `CCc1cccc2nc(-c3cccnc3N3CCN(C4CCN(C)CC4)CC3)oc(=O)c12` are within 1.5-fold of each other in half-life: 65 min for the first, 56 min for the second.

Compared with `CCc1cc(OC)cc2nc(-c3cccnc3N3CCC(C(=O)O)CC3)oc(=O)c12`, `CCc1cccc2nc(-c3cccnc3N3CCC(C(=O)O)CC3)oc(=O)c12` is 11-fold lower in half-life: 1000 min for the first, 89 min for the second.

Compared with `CCc1cc(N(C)C)cc2nc(-c3cccnc3N3CCN(C4CCN(C)CC4)CC3)oc(=O)c12`, `CCc1cc(OC)cc2nc(-c3cccnc3N3CCN(C4CCN(C)CC4)CC3)oc(=O)c12` is 4.9-fold lower in half-life: 6900 min for the first, 1400 min for the second.
